Measurements from ChEMBL document CHEMBL2375313, “Synthesis, in vitro antitumor evaluation and DNA-binding study of novel tetrahydroquinolines and some derived tricyclic and tetracyclic ring systems” (Eur J Med Chem, 2013).
In brackets after ≈: the same amount, converted by molar mass. Activity calls are given as the source filed them. No cut-off for these calls is given here.

What was measured:
HOP-92 = assay: Cytotoxicity against human HOP92 cells assessed as growth inhibition at 10 uM after 48 hrs by sulphorhodamine B assay; format: functional; conditions: HOP-92, 48 h, read-out: GI
How it was run: (§1)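 NCI-60 one-dose screen per the NCI Drug Evaluation Branch protocol. Cells given a single 10 µM concentration with 48 h continuous exposure. Growth estimated by sulphorhodamine B protein assay. Result expressed as percentage growth inhibition relative to untreated growth.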

NCI-H23 = assay: Cytotoxicity against human NCI-H23 cells assessed as growth inhibition at 10 uM after 48 hrs by sulphorhodamine B assay; format: functional; conditions: NCI-H23, 48 h, read-out: GI; how it was run: as §1
[1] = Cytotoxicity against human EKVX cells assessed as growth inhibition at 10 uM after 48 hrs by sulphorhodamine B assay; format: functional; conditions: read-out: GI; how it was run: as §1
A549 = assay: Cytotoxicity against human A549 cells assessed as growth inhibition at 10 uM after 48 hrs by sulphorhodamine B assay; format: functional; conditions: A549, 48 h, read-out: GI; how it was run: as §1
[2] = Displacement of methyl green from DNA (unknown origin) after 24 hrs
How it was run: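 DNA-methyl green complex was stirred in 0.05 M Tris-HCl pH 7.5 with 7.5 mmol MgSO4 at 37 °C for 24 h. Compound was dried down from EtOH in tubes and the DNA-methyl green solution added. A630 was read initially and after 24 h dark incubation at room temperature, corrected and normalized to untreated complex. IC50 is the concentration giving a 50% absorbance decrease; mean ± SD, n = 6.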

[3] = Binding affinity to DNA (unknown origin) at 5 mg/mL by RP-TLC plate analysis
How it was run: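 Reversed-phase C18 TLC plates pre-developed in methanol/water 8:2. Compound spotted at origin (5 mg/mL in methanol), then DNA (1 mg/mL in water/methanol 8:2) applied at the same spot. Plates developed in the same eluent; DNA located by anisaldehyde spray (blue). Ethidium bromide as positive control.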

NCI/ADR-RES = assay: Cytotoxicity against human NCI/ADR-RES cells assessed as growth inhibition at 10 uM after 48 hrs by sulphorhodamine B assay; format: functional; conditions: read-out: GI; how it was run: as §1
SNB-75 = assay: Cytotoxicity against human SNB75 cells assessed as growth inhibition at 10 uM after 48 hrs by sulphorhodamine B assay; format: functional; conditions: SNB-75, 48 h, read-out: GI; how it was run: as §1
U-251 = assay: Cytotoxicity against human U251 cells assessed as growth inhibition at 10 uM after 48 hrs by sulphorhodamine B assay; format: functional; conditions: U-251, 48 h, read-out: GI; how it was run: as §1
SNB-19 = assay: Cytotoxicity against human SNB19 cells assessed as growth inhibition at 10 uM after 48 hrs by sulphorhodamine B assay; format: functional; conditions: SNB-19, 48 h, read-out: GI; how it was run: as §1
SF-295 = assay: Cytotoxicity against human SF295 cells assessed as growth inhibition at 10 uM after 48 hrs by sulphorhodamine B assay; format: functional; conditions: SF-295, 48 h, read-out: GI; how it was run: as §1
DU-145 = assay: Cytotoxicity against human DU145 cells assessed as growth inhibition at 10 uM after 48 hrs by sulphorhodamine B assay; format: functional; conditions: DU-145, 48 h, read-out: GI; how it was run: as §1
SF-268 = assay: Cytotoxicity against human SF268 cells assessed as growth inhibition at 10 uM after 48 hrs by sulphorhodamine B assay; format: functional; conditions: SF-268, 48 h, read-out: GI; how it was run: as §1
PC-3 = assay: Cytotoxicity against human PC3 cells assessed as growth inhibition at 10 uM after 48 hrs by sulphorhodamine B assay; format: functional; conditions: PC-3, 48 h, read-out: GI; how it was run: as §1
UACC-62 = assay: Cytotoxicity against human UACC62 cells assessed as growth inhibition at 10 uM after 48 hrs by sulphorhodamine B assay; format: functional; conditions: UACC-62, 48 h, read-out: GI; how it was run: as §1
SK-MEL-2 = assay: Cytotoxicity against human SK-MEL-2 cells assessed as growth inhibition at 10 uM after 48 hrs by sulphorhodamine B assay; format: functional; conditions: SK-MEL-2, 48 h, read-out: GI; how it was run: as §1
SK-MEL-5 = assay: Cytotoxicity against human SK-MEL-5 cells assessed as growth inhibition at 10 uM after 48 hrs by sulphorhodamine B assay; format: functional; conditions: SK-MEL-5, 48 h, read-out: GI; how it was run: as §1
M14 = assay: Cytotoxicity against human M14 cells assessed as growth inhibition at 10 uM after 48 hrs by sulphorhodamine B assay; format: functional; conditions: M14, 48 h, read-out: GI; how it was run: as §1
LOX IMVI = assay: Cytotoxicity against human LOXIMVI cells assessed as growth inhibition at 10 uM after 48 hrs by sulphorhodamine B assay; format: functional; conditions: read-out: GI; how it was run: as §1
UO-31 = assay: Cytotoxicity against human UO31 cells assessed as growth inhibition at 10 uM after 48 hrs by sulphorhodamine B assay; format: functional; conditions: UO-31, 48 h, read-out: GI; how it was run: as §1
CAKI-1 = assay: Cytotoxicity against human Caki1 cells assessed as growth inhibition at 10 uM after 48 hrs by sulphorhodamine B assay; format: functional; conditions: CAKI-1, 48 h, read-out: GI; how it was run: as §1
RXF 393 = assay: Cytotoxicity against human RXF393 cells assessed as growth inhibition at 10 uM after 48 hrs by sulphorhodamine B assay; format: functional; conditions: RXF 393, 48 h, read-out: GI; how it was run: as §1
ACHN = assay: Cytotoxicity against human ACHN cells assessed as growth inhibition at 10 uM after 48 hrs by sulphorhodamine B assay; format: functional; conditions: read-out: GI; how it was run: as §1
SR = assay: Cytotoxicity against human SR cells assessed as growth inhibition at 10 uM after 48 hrs by sulphorhodamine B assay; format: functional; conditions: read-out: GI; how it was run: as §1
A498 = assay: Cytotoxicity against human A498 cells assessed as growth inhibition at 10 uM after 48 hrs by sulphorhodamine B assay; format: functional; conditions: A498, 48 h, read-out: GI; how it was run: as §1
RPMI-8226 = assay: Cytotoxicity against human RPMI8226 cells assessed as growth inhibition at 10 uM after 48 hrs by sulphorhodamine B assay; format: functional; conditions: RPMI-8226, 48 h, read-out: GI; how it was run: as §1
MOLT-4 = assay: Cytotoxicity against human MOLT4 cells assessed as growth inhibition at 10 uM after 48 hrs by sulphorhodamine B assay; format: functional; conditions: MOLT-4, 48 h, read-out: GI; how it was run: as §1
K562 = assay: Cytotoxicity against human K562 cells assessed as growth inhibition at 10 uM after 48 hrs by sulphorhodamine B assay; format: functional; conditions: K562, 48 h, read-out: GI; how it was run: as §1
HL-60(TB) = assay: Cytotoxicity against human HL-60(TB) cells assessed as growth inhibition at 10 uM after 48 hrs by sulphorhodamine B assay; format: functional; conditions: HL-60, 48 h, read-out: GI
How it was run: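 NCI-60 one-dose primary screen run to the Drug Evaluation Branch protocol. Cells are exposed to a single 10 µM concentration for 48 h continuously, and growth is read by SRB protein assay. Data are reported as percent growth of treated cells, expressed as % growth inhibition.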

SK-OV-3 = assay: Cytotoxicity against human SKOV3 cells assessed as growth inhibition at 10 uM after 48 hrs by sulphorhodamine B assay; format: functional; conditions: SK-OV-3, 48 h, read-out: GI; how it was run: as §1
CCRF-CEM = assay: Cytotoxicity against human CCRF-CEM cells assessed as growth inhibition at 10 uM after 48 hrs by sulphorhodamine B assay; format: functional; conditions: read-out: GI; how it was run: as §1
OVCAR-5 = assay: Cytotoxicity against human OVCAR5 cells assessed as growth inhibition at 10 uM after 48 hrs by sulphorhodamine B assay; format: functional; conditions: OVCAR-5, 48 h, read-out: GI; how it was run: as §1
OVCAR-4 = assay: Cytotoxicity against human OVCAR4 cells assessed as growth inhibition at 10 uM after 48 hrs by sulphorhodamine B assay; format: functional; conditions: OVCAR-4, 48 h, read-out: GI; how it was run: as §1
IGROV-1 = assay: Cytotoxicity against human IGROV1 cells assessed as growth inhibition at 10 uM after 48 hrs by sulphorhodamine B assay; format: functional; conditions: IGROV-1, 48 h, read-out: GI; how it was run: as §1
T47D = assay: Cytotoxicity against human T47D cells assessed as growth inhibition at 10 uM after 48 hrs by sulphorhodamine B assay; format: functional; conditions: read-out: GI; how it was run: as §1
Hs-578T = assay: Cytotoxicity against human Hs578T cells assessed as growth inhibition at 10 uM after 48 hrs by sulphorhodamine B assay; format: functional; conditions: read-out: GI; how it was run: as §1
NCI-H522 = assay: Cytotoxicity against human NCI-H522 cells assessed as growth inhibition at 10 uM after 48 hrs by sulphorhodamine B assay; format: functional; conditions: NCI-H522, 48 h, read-out: GI; how it was run: as §1
HT-29 = assay: Cytotoxicity against human HT-29 cells assessed as growth inhibition at 10 uM after 48 hrs by sulphorhodamine B assay; format: functional; conditions: HT-29, 48 h, read-out: GI; how it was run: as §1
MCF7 = assay: Cytotoxicity against human MCF7 cells assessed as growth inhibition at 10 uM after 48 hrs by sulphorhodamine B assay; format: functional; conditions: MCF7, 48 h, read-out: GI; how it was run: as §1
MDA-MB-435 = assay: Cytotoxicity against human MDA-MB-435 cells assessed as growth inhibition at 10 uM after 48 hrs by sulphorhodamine B assay; format: functional; conditions: MDA-MB-435, 48 h, read-out: GI; how it was run: as §1
HCT-15 = assay: Cytotoxicity against human HCT15 cells assessed as growth inhibition at 10 uM after 48 hrs by sulphorhodamine B assay; format: functional; conditions: HCT-15, 48 h, read-out: GI; how it was run: as §1
HCT-116 = assay: Cytotoxicity against human HCT116 cells assessed as growth inhibition at 10 uM after 48 hrs by sulphorhodamine B assay; format: functional; conditions: HCT-116, 48 h, read-out: GI; how it was run: as §1

**Q.** What does the source list for `CC1CCCc2c1nc1[nH]c(=S)nc(N)c1c2-c1ccc(Cl)cc1` (centres undefined)?
**A.** inhibition of growth at 10 µM (HOP-92): < 10%; inhibition of growth at 10 µM (NCI-H23): 10.1%; inhibition of growth at 10 µM [1]: 14.5%; inhibition of growth at 10 µM (A549): < 10%; IC50 [2]: 0.151 µg/mL (≈ 0.423 µM); Activity [3]: Active; inhibition of growth at 10 µM (NCI/ADR-RES): < 10%; inhibition of growth at 10 µM (SNB-75): 10.2%; inhibition of growth at 10 µM (U-251): < 10%; inhibition of growth at 10 µM (SNB-19): 10%; inhibition of growth at 10 µM (SF-295): < 10%; inhibition of growth at 10 µM (DU-145): < 10%; inhibition of growth at 10 µM (SF-268): 18.8%; inhibition of growth at 10 µM (PC-3): 56.7%; inhibition of growth at 10 µM (UACC-62): 15.8%; inhibition of growth at 10 µM (SK-MEL-2): 11.4%; inhibition of growth at 10 µM (SK-MEL-5): 10.3%; inhibition of growth at 10 µM (M14): < 10%; inhibition of growth at 10 µM (LOX IMVI): < 10%; inhibition of growth at 10 µM (UO-31): < 10%; inhibition of growth at 10 µM (CAKI-1): 31.3%; inhibition of growth at 10 µM (RXF 393): < 10%; inhibition of growth at 10 µM (ACHN): < 10%; inhibition of growth at 10 µM (SR): 25.8%; inhibition of growth at 10 µM (A498): 11.5%; inhibition of growth at 10 µM (RPMI-8226): 37%; inhibition of growth at 10 µM (MOLT-4): 26.2%; inhibition of growth at 10 µM (K562): 15%; inhibition of growth at 10 µM (HL-60(TB)): 10%; inhibition of growth at 10 µM (SK-OV-3): < 10%; inhibition of growth at 10 µM (CCRF-CEM): 28.8%; inhibition of growth at 10 µM (OVCAR-5): < 10%; inhibition of growth at 10 µM (OVCAR-4): < 10%; inhibition of growth at 10 µM (IGROV-1): 10%; inhibition of growth at 10 µM (T47D): 15.2%; inhibition of growth at 10 µM (Hs-578T): < 10%; inhibition of growth at 10 µM (NCI-H522): 10%; inhibition of growth at 10 µM (HT-29): < 10%; inhibition of growth at 10 µM (MCF7): 10.4%; inhibition of growth at 10 µM (MDA-MB-435): < 10%; inhibition of growth at 10 µM (HCT-15): 14.3%; inhibition of growth at 10 µM (HCT-116): 10.5%

**Q.** Which IC50 [2] does the source give for `CC[n+]1c(-c2ccccc2)c2cc(N)ccc2c2ccc(N)cc21.[Br-]` [HOMIDIUM BROMIDE] here?
**A.** 0.004 µg/mL

**Q.** And the Activity [3]?
**A.** Active
